Experimental data taken from PubChem BioAssay.
Activity calls are given as the source filed them.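 The calls were made as follows, unless noted: active = inhibition at or above 50% at 10 µM; inactive = inhibition below 50%.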

Tests used:
[1] = inhibitors of TNFa-induced NFkB p65 translocation, primary screen, imaging, HUVEC, MLSMR starter and 10KST1 sets (AID 438;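 active = inhibition above 20% together with a positive visual image hit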;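 also: compound added about 3h40 before a 20 min TNFalpha stimulation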;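 as to inhibition: signal is the nuclear over cytoplasmic p65 intensity ratio per well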); settings: HUVEC TNFa-induced p65 nuclear translocation; cell count: measured here: nuclei count (cytotoxicity indicator), at 2.08 µM; inhibition: at 2 µM, stronger effect = higher value, 0% TNFa-plus-vehicle, 100% no-TNFa wells
[2] = reduction of polyQ htt aggregates in cells – imaging, exon1htt(103Q)mCFP cells, high-content imaging, primary screen (AID 483;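 active = visual image review flags a hit and inhibition of aggregation exceeds 20%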;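 also: compound exposure lasted 3 days before fixation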;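 as to nuclei count: percent of the per-plate median nuclei count of sample wells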); settings: exon1htt(103Q)mCFP cell line, aggregate imaging, at 2 µM; inhibition of aggregation: stronger effect = higher value; nuclei count: measured here: cell count, toxicity
[3] = endothelial E-selectin expression blockers – imaging, HUVEC, immunofluorescence, MLSMR starter and 10KST1 sets, primary screen (AID 487;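 active = visually confirmed hit in the image check and inhibition above 20%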;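 as to inhibition: signal is fraction of cell area covered by stained E-selectin grains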;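 as to nuclei count: 100% = median nuclei count of all wells on the same plate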); settings: HUVEC TNFalpha-induced E-selectin immunofluorescence imaging, at 2 µM; inhibition: stronger effect = higher value; nuclei count: measured here: cell number, toxicity
[4] = target: Voltage-gated potassium channel subunit beta-2 (Rattus norvegicus) (UniProt P62483); assay: inhibitors of rat Kvbeta2 reductase activity – biochemical, NADPH fluorescence, primary screen (AID 622;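 active = fluorescence slope higher than the sample average by over 3 SD, cut at about -0.22 in these data, passing the limit was not always enough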;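 also: slope of raw intensity against log time taken from 70 to 1610 s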); settings: recombinant KvBeta, 4-cyanobenzaldehyde reduction, at 10 µM, stronger effect = higher value
Chain of Voltage-gated potassium channel subunit beta-2 (Rattus norvegicus) (P62483 whole entry, looked up): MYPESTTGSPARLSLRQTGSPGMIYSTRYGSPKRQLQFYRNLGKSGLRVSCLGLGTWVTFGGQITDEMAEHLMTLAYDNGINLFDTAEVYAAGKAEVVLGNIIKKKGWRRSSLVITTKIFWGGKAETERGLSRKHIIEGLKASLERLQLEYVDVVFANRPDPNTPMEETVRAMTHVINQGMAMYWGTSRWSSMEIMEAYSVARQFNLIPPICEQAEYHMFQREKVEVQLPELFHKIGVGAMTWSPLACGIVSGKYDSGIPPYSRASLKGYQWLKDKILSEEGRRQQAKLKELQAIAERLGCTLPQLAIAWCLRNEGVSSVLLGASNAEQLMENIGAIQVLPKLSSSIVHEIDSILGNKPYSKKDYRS

[5] = target: Voltage-gated potassium channel subunit beta-2 (Rattus norvegicus) (UniProt P62483); assay: enhancers of rat Kvbeta2 NADPH turnover – biochemical, NADPH fluorescence, primary screen (AID 623;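 active = NADPH fluorescence slope more negative than the mean of all samples by about 3 SD, 99.7% confidence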;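 also: fluorescence intensity change per second fitted from 20 to 320 s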); settings: Recombinant KvBeta, NADPH fluorescence decrease slope, 10 min; at 10 µM; stronger effect = lower value
[6] = target: Alpha-2C adrenergic receptor (Homo sapiens) (UniProt P18825); assay: compounds altering alpha2C-coupled GIRK flux – cell-based, HEK293 alpha2C/GIRK1/2, thallium flux, primary screen (AID 624;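 active = fluorescence slope after compound addition differing from the mean of all screened samples at 99.7% confidence, in either direction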;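 also: slope of fluorescence ratio to pre-addition baseline per second over 15 to 24 s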); settings: thallium flux BTC fluorescence, at 10 µM, actives lie on both sides
Chain of Alpha-2C adrenergic receptor (Homo sapiens) (P18825 whole entry, looked up): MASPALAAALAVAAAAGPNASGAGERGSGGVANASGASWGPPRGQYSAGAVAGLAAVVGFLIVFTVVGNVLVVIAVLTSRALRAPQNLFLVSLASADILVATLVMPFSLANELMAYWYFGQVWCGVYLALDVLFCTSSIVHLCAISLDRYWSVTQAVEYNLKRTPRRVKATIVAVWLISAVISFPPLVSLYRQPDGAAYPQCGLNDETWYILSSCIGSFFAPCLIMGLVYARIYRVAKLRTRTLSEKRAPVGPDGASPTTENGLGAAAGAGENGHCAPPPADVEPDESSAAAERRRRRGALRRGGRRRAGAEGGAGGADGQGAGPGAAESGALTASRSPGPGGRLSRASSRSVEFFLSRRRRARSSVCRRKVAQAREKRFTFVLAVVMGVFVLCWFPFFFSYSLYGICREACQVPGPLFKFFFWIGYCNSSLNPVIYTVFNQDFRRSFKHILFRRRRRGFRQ

[7] = inhibitors of larval lipid processing in zebrafish, primary screen, whole organism, PED6 fluorescence, gall bladder and intestine (AID 686;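 active = a full or partial loss of lipid-probe fluorescence in the fish gall bladder, intestine or both, judged by eye; inactive = no fluorescence loss, or compound toxic to the fish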;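 also: larvae 5 to 7 days old with five fish per well; signal comes from phospholipase A2 cleavage of quenched PED6 carried via bile; overnight exposure to compound and PED6 before scoring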); settings: Zebrafish larvae PED6 lipid processing, fluorescence scoring; screened at 20 µM (by protocol)
Summary of the method: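 Test system – live zebrafish larvae aged 5-7 days, whole organism · Buffer or medium – E3 fish medium · Reagent – quenched phospholipase substrate PED6, 100 nM final, ingested by larvae · Doses – 20 µM single dose · Incubation – overnight compound and PED6 incubation · Technique – visual fluorescence microscopy scoring of gall bladder, gut · Read-out basis – visual per-well fluorescence inhibition score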

[8] = blockers of RIG-like receptor reporter activation – cell-based, Sendai virus stimulus, luciferase, 10K MLSCN set, TLR/RLR signaling modifier project, primary screen (AID 602276); settings: HEK293 RL24 IRF3 luciferase reporter, at 10 µM, stronger effect = higher value;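 also: firefly luciferase from ISG56 promoter only with Renilla not read in this screen; 0% = Sendai virus plus DMSO and 100% = medium plus DMSO without virus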
[9] = TLR3 IRF3 reporter activation blockers – cell-based, poly I:C stimulus, luciferase, 10K MLSCN set, primary screen (AID 602277;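 active = inhibition of the reporter signal at or above 50%; inactive = inhibition below 50%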); settings: HEK293-TLR3 RL24 IRF3 luciferase reporter, at 10 µM, stronger effect = higher value

SMILES	cell count [1]	inhibition [1]	inhibition of aggregation [2]	nuclei count [2] [%]	inhibition [3]	nuclei count [3] [%]	fluorescence slope [4]	NADPH fluorescence slope [5]	slope [6]	outcome [7]	inhibition [8]	inhibition [9]
c1ccc(-c2nc3cnccn3c2Nc2ccc3c(c2)OCCO3)cc1	606	-36.1% (inactive)	11.9% (inactive)	101	-20.7% (inactive)	110	-0.202 (inactive)	-6.7e-06 (inactive)	0.00431 (inactive)	inactive	8.91% (inactive)	11.5% (inactive)
Cc1[nH]nc(-c2ccc(O)c(C)c2O)c1-c1cnn(-c2ccccc2)c1	345	1.5% (inactive)	10.3% (inactive)	111	45.5% (inactive)	97.8	-0.438 (inactive)	-2.4e-05 (inactive)	0.00436 (inactive)	inactive	11.4% (inactive)	5.23% (inactive)
COc1ccccc1NC(=O)N(Cc1ccco1)Cc1cc2cccc(C)c2[nH]c1=O	333	-9.3% (inactive)	18.6% (inactive)	105	30.7% (inactive)	89.2	-0.347 (inactive)	-5.6e-05 (inactive)	0.00419 (inactive)	inactive	8.12% (inactive)	-0.891% (inactive)
CCOC(=O)c1cnc(-n2nc(C)cc2C)nc1N1CC(C)OC(C)C1 (centres undefined)	654	-15.5% (inactive)	29.7% (inactive)	69.8	-1.6% (inactive)	96.9	-0.411 (inactive)	-3.9e-05 (inactive)	0.00483 (inactive)	inactive	-6.36% (inactive)	6.34% (inactive)
O=C(C1CCCO1)N1CCN(S(=O)(=O)c2ccccc2)CC1 (centres undefined)	328	4% (inactive)	3.2% (inactive)	86.5	-28.4% (inactive)	102	-0.439 (inactive)	-8.1e-05 (inactive)	0.00532 (inactive)	inactive	12.6% (inactive)	12.9% (inactive)
CC(C)c1cc(C(=O)Nc2cccnc2)no1	250	-2.8% (inactive)	-12.9% (inactive)	103	-9.6% (inactive)	115	-0.398 (inactive)	-6.1e-05 (inactive)	0.00525 (inactive)	inactive	-22.1% (inactive)	-67.3% (inactive)
O=C1C2CCCN2C(c2ccccc2)N1c1ccc(Cl)cc1 (centres undefined)	374	5.5% (inactive)	-14.7% (inactive)	99.5	-25.3% (inactive)	114	-0.424 (inactive)	-6.3e-05 (inactive)	0.00548 (inactive)	inactive	31.4% (inactive)	-130% (inactive)
Cc1ccc2c(c1)CCCN2C(=O)c1ccc2c(c1)OCO2	328	-0.6% (inactive)	-0.1% (inactive)	99.3	-117% (inactive)	118	-0.457 (inactive)	-5.1e-05 (inactive)	0.00431 (inactive)	inactive	4.95% (inactive)	4.76% (inactive)
C=CCOc1ccc(CN(C)CC(=O)N(CC(C)C)c2c(N)n(CC(C)C)c(=O)[nH]c2=O)cc1	492	8.3% (inactive)	-8.7% (inactive)	101	-77.8% (inactive)	123	-0.452 (inactive)	-4.3e-05 (inactive)	0.00414 (inactive)	inactive	21.6% (inactive)	19.4% (inactive)
COc1ccccc1NC(=O)NC(N)=O	580	0.5% (inactive)	-22.8% (inactive)	104	-36.1% (inactive)	115	-0.386 (inactive)	4.8e-06 (inactive)	0.00503 (inactive)	inactive	2.43% (inactive)	1.16% (inactive)
COc1ccc(OC)c(NC(=O)CS(=O)(=O)c2ccccc2)c1	410	-0.6% (inactive)	-1.6% (inactive)	107	-66.5% (inactive)	121	-0.438 (inactive)	1.3e-05 (inactive)	0.00539 (inactive)	inactive	-3.16% (inactive)	6.62% (inactive)
Cc1cc(C(F)(F)F)c2c(C)nn(CCc3nn[nH]n3)c2n1	863	1.1% (inactive)	11.9% (inactive)	112	-20% (inactive)	117	-0.368 (inactive)	1.8e-05 (inactive)	0.00523 (inactive)	inactive	-11.3% (inactive)	-12.7% (inactive)
Cn1c(=O)cc(SCC(=O)NCc2cccnc2)c2ccccc21	634	2.8% (inactive)	3.4% (inactive)	104	-48.7% (inactive)	110	-0.31 (inactive)	-3.9e-05 (inactive)	0.00505 (inactive)	inactive	9.23% (inactive)	9.63% (inactive)
O=C(Nc1cc(C(=O)N2CCCC2)ccc1N1CCCC1)c1ccccc1F	612	2% (inactive)	-12.8% (inactive)	107	-93% (inactive)	95.8	-0.343 (inactive)	-7.2e-05 (inactive)	0.00481 (inactive)	inactive	-1.26% (inactive)	-54% (inactive)
c1n[nH]c(SCCCCSc2ncn[nH]2)n1	512	-30.6% (inactive)	-15.1% (inactive)	108	24% (inactive)	113	-0.452 (inactive)	-7e-05 (inactive)	0.00417 (inactive)	inactive	15.9% (inactive)	13% (inactive)
CCOC(=O)c1[nH]c2ccc(C)cc2c1NC(=O)CN1CCCCC1	672	13.7% (inactive)	5.6% (inactive)	93.3	-12% (inactive)	87.9	-0.349 (inactive)	-2.6e-05 (inactive)	0.00444 (inactive)	inactive	13.3% (inactive)	14.1% (inactive)
CC1CCCCC1NC(=O)COc1ccc(-n2cnnn2)cc1 (centres undefined)	508	6.8% (inactive)	5.2% (inactive)	81.6	-175% (inactive)	108	-0.449 (inactive)	-7.6e-05 (inactive)	0.00588 (inactive)	inactive	6.84% (inactive)	25.1% (inactive)
c1ccc(-c2nnc(SCc3nc4ccccc4[nH]3)o2)cc1	285	8.2% (inactive)	-3.4% (inactive)	94.1	34.3% (inactive)	87.8	-0.304 (inactive)	-1.4e-05 (inactive)	0.00613 (inactive)	inactive	12.6% (inactive)	-7.21% (inactive)
Cn1c(CSc2nc3ccccc3s2)nnc1SCC(=O)NCCN1CCOCC1	487	4.5% (inactive)	-3.4% (inactive)	94.1	-23% (inactive)	125	-0.409 (inactive)	-8.1e-06 (inactive)	0.00477 (inactive)	inactive	-5.77% (inactive)	13.9% (inactive)
O=C(Cn1c(=O)oc2ccccc21)N1CCN(c2ccccc2)CC1	421	2.6% (inactive)	10% (inactive)	99.1	-10.5% (inactive)	114	-0.407 (inactive)	-4.3e-05 (inactive)	0.00535 (inactive)	inactive	8.94% (inactive)	14.4% (inactive)
CNC(=O)CSc1nc2c(c(=O)n(C)c(=O)n2C)n1Cc1ccc(C)cc1	346	4% (inactive)	15.9% (inactive)	80.4	-12.3% (inactive)	88.8	-0.37 (inactive)	-5.6e-05 (inactive)	0.00619 (inactive)	inactive	6.2% (inactive)	24.5% (inactive)
CCC(C(=O)NC(C)CCc1ccco1)n1nc(C)n2c(cc3occc32)c1=O (centres undefined)	488	6% (inactive)	-13.2% (inactive)	84.5	-121% (inactive)	98.3	-0.475 (inactive)	-2e-05 (inactive)	0.00405 (inactive)	inactive	2.28% (inactive)	2.25% (inactive)
c1cnc(NCCNc2ncccn2)nc1	709	-5% (inactive)	11.9% (inactive)	132	-57.1% (inactive)	124	-0.346 (inactive)	-4.1e-05 (inactive)	0.00555 (inactive)	inactive	5.48% (inactive)	2.33% (inactive)
COc1ccc(NC(=O)Nc2ccccc2C)c(OC)c1	371	1.5% (inactive)	-3.2% (inactive)	107	-31.1% (inactive)	116	-0.379 (inactive)	-7.9e-05 (inactive)	0.00603 (inactive)	inactive	6.08% (inactive)	12.1% (inactive)
O=C(CSc1nnc(Cc2ccccc2)n1-c1cccc(Cl)c1)N1CCOCC1	352	10.5% (inactive)	-18.8% (inactive)	85.8	-207% (inactive)	119	-0.4 (inactive)	-4.5e-05 (inactive)	0.00585 (inactive)	inactive	-1.07% (inactive)	9.14% (inactive)
O=C(CN(c1ccc(F)cc1)S(=O)(=O)c1ccc2c(c1)OCCO2)Nc1cccnc1	757	1.6% (inactive)	7% (inactive)	93.5	-19.1% (inactive)	111	-0.453 (inactive)	-4.5e-05 (inactive)	0.00513 (inactive)	inactive	7.14% (inactive)	18.5% (inactive)
COCCn1c(Sc2nc(C)cs2)nc2c1c(=O)[nH]c(=O)n2C	422	5% (inactive)	-38.9% (inactive)	105	-78.3% (inactive)	78.1	-0.475 (inactive)	-1.5e-05 (inactive)	0.00482 (inactive)	inactive	17.1% (inactive)	11.3% (inactive)
